Shown are actives, neighbours in structure and some others; about 4.9% of the full set was active somewhere.
NF-kB neuron act = NF-kB expression increase, human neuronal cells; NF-kB reporter expression; stronger effect = higher value; fold change at 12.5 µM; 190,000 compounds, 1.6% hits; in the data active = fold change above about 3.3
STAT3 inh = reduces IL-6 driven STAT3 reporter signal | U3A cells, IL-6 STAT3-luciferase reporter, luminescence; host cell line lacks STAT1 | inhibition, % at 5.5 µM | 190,000 compounds, 0.89% hits;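 active = inhibition above the mean inhibition across all screened compounds plus 3 SD, cut at about 44% in these data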
STAT1 blocker = STAT1 signaling inhibition; AID 920; NIH 3T3 STAT1-luciferase reporter, IFN-gamma, luminescence; 200,000 compounds, 0.35% hits; inhibition, % at 5.5 µM;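 active = inhibition above a set limit, the mean inhibition across all tested compounds plus 3 SD, cut at about 34% in these data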
STAT3 act = activators of IL-6 induced STAT3 signaling. AID 871. 190,000 compounds, 0.91% hits. activation (% of control), % at 5.6 µM. U3A cells, IL-6 STAT3-luciferase reporter, luminescence; 100% = signal with IL-6 EC80 alone;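 active = activation above the screen-wide mean of compound activation plus 3 SD, cut at about 130% in these data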
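system = STAT3-luciferase reporter U3A cells | reagent = IL-6 stimulus at 33 ng/mL final | timing = 1 h compound pre-exposure, 6 h IL-6 stimulation, 37 °C | measured by = luminescence | evaluation = % activation versus median of IL-6-stimulated wells | control set = IL-6-only wells as 100% reference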
STAT1 act = STAT1 signaling activation; activation (% of control), % at 5.5 µM; 200,000 compounds, 2.6% hits; AID 932; NIH 3T3 STAT1-luciferase reporter, IFN-gamma, luminescence; 100% = IFN-gamma alone, no compound;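 active = activation above the screen-wide mean activation plus 3 SD, cut at about 130% in these data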
APP 5'UTR act = APP 5'UTR luciferase reporter activation; SH-SY5Y APP 5'UTR luciferase reporter, luminescence; zero percent = DMSO vehicle wells; activation, % at 2 µM; 190,000 compounds, 1% hits; AID 1276;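 active = activation above a set limit, based on mean plus 3 SD of controls, cut at about 140% in these data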
A number is an active result; . = inactive; / = not tested or not shown.

SMILES	NF-kB neuron act	STAT3 inh	STAT1 blocker	STAT3 act	STAT1 act	APP 5'UTR act
Cc1cc(C(=O)CSc2nnc(-c3ccccc3)n2Cc2ccc3c(c2)OCO3)c(C)n1C	.	.	.	.	.	.
CCSc1nn2c(=O)c3ccccc3nc2s1	.	.	.	.	131	.
CCC(=O)Nc1cccc(-c2nnc(SCC(=O)c3ccccc3)n2C)c1	.	.	.	.	148	.
Cc1cccn2cc(-c3cc4ccccc4oc3=O)nc12	3.85	.	.	.	137.4	.
COC(=O)c1ccc2nc(-c3ccc(S(C)(=O)=O)cc3)cn2c1	.	.	.	.	139.1	.
c1ccc(CSc2ncn(-c3ccccc3)n2)cc1	4.3	.	.	.	144	.
Cc1ccc(-c2nnn3c2nc(NCCc2ccc(S(N)(=O)=O)cc2)c2ccccc23)cc1	.	.	.	.	.	.
CCn1c(SCC(=O)NCc2ccccc2)nnc1-c1cccnc1	.	.	.	.	.	.
Cc1nn(-c2ccc(Cl)c(Cl)c2Cl)c(=O)c2ccccc12	.	.	.	.	.	.
O=[N+]([O-])c1cccc(-c2nc(-c3ccccc3)no2)c1	3.8	.	.	140	138	.
CC(NS(=O)(=O)c1ccc(Br)cc1)C(c1cccs1)N1CCOCC1 (stereo not given)	.	.	.	.	.	.
Cc1ccn2cc(-c3ccc(NC(=O)c4ccco4)cc3)nc2c1	.	.	.	.	135	139
C=CCOC(=O)C1=C[C@H](c2ccccc2)[C@@H](CCCO)[C@H](OCC)O1	.	/	.	/	.	.
CCc1ccc(NC(=O)CN2CCc3ccccc3C2)cc1	.	.	.	.	.	.
CC(C)(C)NC(=O)COC(=O)/C=C/c1ccccc1[N+](=O)[O-]	.	.	.	.	.	.
O=[N+]([O-])c1nn(-c2ccc3c(c2)OCCO3)n(O)c1=Nc1ccccc1	.	90	46	.	.	.
O=C(NCc1ccccc1)c1cccc(COc2ccc(Cl)cc2)c1	.	.	.	.	.	.
O=C(NC(=S)Nc1nc2ccc(F)cc2s1)c1ccco1	.	.	.	157	130	.
Cn1c(CN2CCCCC2)nc2cc(NC(=O)c3ccccc3)ccc21	.	.	.	.	.	.
COC(=O)c1ccsc1NC(=O)c1ccccc1	.	.	.	.	.	.
N#Cc1ccc(C(=O)Nc2cc(S(=O)(=O)N3CCCC3)ccc2OCC(F)(F)F)cc1	.	.	.	.	.	.
Cc1ccc(CSc2nnc(-c3ccco3)o2)cc1	3.9	.	.	.	.	.
O=C(Nc1cc(C(F)(F)F)ccc1N1CCOCC1)c1cccs1	.	.	.	.	.	.
Oc1ccccc1CNc1ccc2c(c1)OCCO2	.	.	.	.	.	.
Cc1ccc2c(c1)cc(CN(Cc1cccnc1)C(=O)NCc1ccccc1)c1nnnn12	.	.	.	.	.	.
SMILES	NF-kB neuron act	STAT3 inh	STAT1 blocker	STAT3 act	STAT1 act	APP 5'UTR act
CC(=O)Nc1ccc(NC(=O)[C@@H]2CCCN2S(=O)(=O)c2ccc3c(c2)OCCO3)cc1	.	.	.	.	.	.
CCN(CC)CCN(C)C1CCC(c2ccccc2)CC1 (stereo not given)	.	.	.	.	.	.
OC1(c2cccc(C(F)(F)F)c2)CCN(c2ccc(-c3ccccc3)nn2)CC1	.	.	.	.	141	.
COc1ccc(C(=O)Nc2nc3cc(OC)c(OC)cc3c(=O)[nH]2)cc1	.	.	.	.	.	.
Cc1ccc(/C=N/NC(=O)c2nn(C)cc2Cl)cc1	.	.	.	.	128.9	.
Cn1c(C(=O)N2CCCC(C(=O)c3ccc(C(F)(F)F)cc3)C2)cc(=O)n(C)c1=O (stereo not given)	.	.	.	.	.	.
CCOC(=O)c1cnc(Nc2nc3ccccc3o2)nc1C	3.5	96	45	.	.	.
C=CCc1ccc(OCCOCCOc2cccc3cccnc23)c(OC)c1	.	.	.	.	.	.
Cc1cc(C2=NNC(=NC3CC3)SC2)c(C)n1-c1ccccc1F	.	101.8	88.8	.	.	.
Cc1cccc(N/C=C/C(=O)c2cccs2)c1C	4.1	.	.	.	.	212
S=C(Nc1ccccc1)Nc1ccc(OCc2ccc(Cl)cc2Cl)cc1	.	64.1	58.7	.	.	.
Cc1ccc(-c2nnc(N)o2)cc1	.	.	.	.	.	.
